≈ marks a conversion by molar mass, not a printed value.
Tests used:
[1] = Inhibition of Staphylococcus aureus tyrosyl-tRNA synthetase by aminoacylation assay
Method in brief: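 S. aureus TyrRS overexpressed in E. coli and purified (~98% by SDS–PAGE). Enzyme (0.2 nM) preincubated with a range of inhibitor concentrations for 10 min at room temperature, then prewarmed mix added at 37 °C. TCA-precipitated charged tRNA counted by scintillation; IC₅₀ is the concentration halving activity.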

Streptococcus pneumoniae = assay: Antimicrobial activity against Streptococcus pneumoniae R6 by broth microdilution method; assay type: functional
Bacillus subtilis = assay: Antimicrobial activity against Bacillus subtilis ATCC 6633 after 24 hrs by MTT assay; assay type: functional; details: ATCC 6633, 24 h
Method in brief: (§1)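 MTT colorimetric broth microdilution in LB medium. Compounds serially diluted in sterile medium (50% v/v DMSO in PBS). Inoculum approx. 10⁵ cfu/mL, 37 °C for 24 h. Then 50 µL PBS with 2 mg/mL MTT added per well, 4–5 h at room temperature. After a further 12 h at room temperature, OD read at 550 nm to give MIC₅₀.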

Staphylococcus aureus = assay: Antimicrobial activity against Staphylococcus aureus ATCC 25923 after 24 hrs by MTT assay; assay type: functional; details: ATCC 25923, 24 h; method in brief: as §1
Candida albicans = assay: Antimicrobial activity against Candida albicans ATCC 10231 after 48 hrs by MTT assay; assay type: functional; details: ATCC 10231, 48 h
Method in brief: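 Antifungal MTT colorimetric microdilution in RPMI-1640 medium. Compounds serially diluted in sterile medium (50% v/v DMSO in PBS). Inoculum approx. 10⁵ cfu/mL, plates at 27 °C for 48 h. Then PBS with 2 mg/mL MTT added, 4–5 h at room temperature. After a further 12 h, OD read at 550 nm to give MIC₅₀.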

Escherichia coli = assay: Antimicrobial activity against Escherichia coli ATCC 35218 after 24 hrs by MTT assay; assay type: functional; details: ATCC 35218, 24 h; method in brief: as §1

Row | SMILES | IC50 [1] | MIC (Streptococcus pneumoniae) | MIC50 (Bacillus subtilis) | MIC50 (Staphylococcus aureus) | MIC50 (Candida albicans) | MIC50 (Escherichia coli; read-out: MIC50) | MIC50 (Escherichia coli)
1 | N[C@@H](Cc1ccc(O)cc1)C(=O)N[C@H](C(=O)O)[C@H]1[C@H](O)[C@](O)(CO)[C@@H](O)CN1O | 0.003 µM | > 64 µg/mL |  |  |  |  | 
2 | O=C1OCC(NCc2ccccc2)=C1c1cccc(Cl)c1 | 8.9 µM |  | > 100 µg/mL | 25.3 µg/mL (≈ 84.4 µM) | 83.9 µg/mL (≈ 280 µM) | > 100 µg/mL | 
3 | O=C1OCC(N2CCCC2)=C1c1ccc(Br)cc1 |  |  | 50 µg/mL (≈ 162 µM) | 37.1 µg/mL (≈ 120 µM) | 49.8 µg/mL (≈ 162 µM) | > 100 µg/mL | 
4 | O=C1OCC(N2CCCCC2)=C1c1ccc(Br)cc1 | 7.7 µM |  | > 100 µg/mL | 21.8 µg/mL (≈ 67.7 µM) | 74.4 µg/mL (≈ 231 µM) | > 100 µg/mL | 
5 | O=C1OCC(N2CCOCC2)=C1c1ccc(Br)cc1 |  |  | 91.8 µg/mL (≈ 283 µM) | 42.6 µg/mL (≈ 131 µM) | 89.7 µg/mL (≈ 277 µM) | > 100 µg/mL | 
6 | O=C1OCC(N2CCNCC2)=C1c1ccc(Br)cc1 |  |  | 78.5 µg/mL (≈ 243 µM) | 54.7 µg/mL (≈ 169 µM) | 77.4 µg/mL (≈ 239 µM) | > 100 µg/mL | 
7 | O=C1OCC(NCCN2CCOCC2)=C1c1ccc(Br)cc1 | 3.3 µM |  | 24.7 µg/mL (≈ 67.3 µM) | 9.7 µg/mL (≈ 26.4 µM) | 3.5 µg/mL (≈ 9.53 µM) | > 100 µg/mL | 
8 | O=C1OCC(NC2CCCCC2)=C1c1ccc(Br)cc1 | 14.5 µM |  | 86.7 µg/mL (≈ 258 µM) | 27.8 µg/mL (≈ 82.7 µM) | 62.8 µg/mL (≈ 187 µM) | > 100 µg/mL | 
9 | CCCNC1=C(c2ccc(Br)cc2)C(=O)OC1 |  |  | > 100 µg/mL | 87.2 µg/mL (≈ 294 µM) | > 100 µg/mL | > 100 µg/mL | 
10 | CCCCNC1=C(c2ccc(Br)cc2)C(=O)OC1 |  |  | > 100 µg/mL | > 100 µg/mL | > 100 µg/mL | > 100 µg/mL | 
11 | CN(C)C1=C(c2ccc(Br)cc2)C(=O)OC1 |  |  | > 100 µg/mL | > 100 µg/mL | > 100 µg/mL | > 100 µg/mL | 
12 | O=C1OCC(NCc2ccccc2)=C1c1ccc(Br)cc1 |  |  | > 100 µg/mL | 57.6 µg/mL (≈ 167 µM) | > 100 µg/mL | > 100 µg/mL | 
13 | O=C1OCC(NNc2ccc([N+](=O)[O-])cc2)=C1c1ccc(Br)cc1 | 0.12 µM |  | 9.5 µg/mL (≈ 24.3 µM) | 0.42 µg/mL (≈ 1.08 µM) | 5.2 µg/mL (≈ 13.3 µM) | 79.4 µg/mL (≈ 203 µM) | 
14 | O=C1OCC(NNc2ccc([N+](=O)[O-])cc2)=C1c1ccccc1 | 0.24 µM |  | 15.6 µg/mL (≈ 50.1 µM) | 0.85 µg/mL (≈ 2.73 µM) | 13.1 µg/mL (≈ 42.1 µM) | > 100 µg/mL | 
15 | O=C1OCC(N2CCCC2)=C1c1ccc(Cl)cc1 |  |  | > 100 µg/mL | 88.4 µg/mL (≈ 335 µM) | > 100 µg/mL | > 100 µg/mL | 
16 | O=C1OCC(N2CCCC2)=C1c1cccc(Cl)c1 | 5.6 µM |  | 87.4 µg/mL (≈ 331 µM) | 12.6 µg/mL (≈ 47.8 µM) | 71.2 µg/mL (≈ 270 µM) | > 100 µg/mL | 
17 | O=C1OCC(N2CCCCC2)=C1c1cccc(Cl)c1 | 2.8 µM |  | 41.6 µg/mL (≈ 150 µM) | 7.5 µg/mL (≈ 27 µM) | 33.1 µg/mL (≈ 119 µM) | > 100 µg/mL | 
18 | O=C1OCC(N2CCOCC2)=C1c1cccc(Cl)c1 | 10.8 µM |  | 93.1 µg/mL (≈ 333 µM) | 25.7 µg/mL (≈ 91.9 µM) | 74.6 µg/mL (≈ 267 µM) | > 100 µg/mL | 

Row | SMILES | IC50 [1] | MIC (Streptococcus pneumoniae) | MIC50 (Bacillus subtilis) | MIC50 (Staphylococcus aureus) | MIC50 (Candida albicans) | MIC50 (Escherichia coli; read-out: MIC50) | MIC50 (Escherichia coli)
19 | O=C1OCC(N2CCNCC2)=C1c1cccc(Cl)c1 |  |  | > 100 µg/mL | 37.4 µg/mL (≈ 134 µM) | > 100 µg/mL | > 100 µg/mL | 
20 | CN1CCN(C2=C(c3cccc(Cl)c3)C(=O)OC2)CC1 |  |  | > 100 µg/mL | 65.2 µg/mL (≈ 223 µM) | > 100 µg/mL | > 100 µg/mL | 
21 | O=C1OCC(NCCN2CCOCC2)=C1c1cccc(Cl)c1 | 0.86 µM |  | 27.9 µg/mL (≈ 86.4 µM) | 3.2 µg/mL (≈ 9.91 µM) | 21.3 µg/mL (≈ 66 µM) | > 100 µg/mL | 
22 | CCCNC1=C(c2cccc(Cl)c2)C(=O)OC1 |  |  | > 100 µg/mL | 52.4 µg/mL (≈ 208 µM) | > 100 µg/mL | > 100 µg/mL | 
23 | CCCCNC1=C(c2cccc(Cl)c2)C(=O)OC1 |  |  | > 100 µg/mL | > 100 µg/mL | 9.08 µg/mL (≈ 34.2 µM) | > 100 µg/mL | 
24 | COc1ccc(C2=C(N3CCCC3)COC2=O)cc1OC |  |  | > 100 µg/mL | > 100 µg/mL | > 100 µg/mL | > 100 µg/mL | 
25 | COc1ccc(C2=C(N3CCCCC3)COC2=O)cc1OC |  |  | > 100 µg/mL | > 100 µg/mL | > 100 µg/mL | > 100 µg/mL | 
26 | COc1ccc(C2=C(N3CCOCC3)COC2=O)cc1OC |  |  | > 100 µg/mL | > 100 µg/mL | > 100 µg/mL | > 100 µg/mL | 
27 | COc1ccc(C2=C(N3CCNCC3)COC2=O)cc1OC |  |  | > 100 µg/mL | > 100 µg/mL | > 100 µg/mL | > 100 µg/mL | 
28 | COc1ccc(C2=C(NC3CCCCC3)COC2=O)cc1OC |  |  | > 100 µg/mL | > 100 µg/mL | > 100 µg/mL | > 100 µg/mL | 
29 | COc1ccc(C2=C(NCCN3CCOCC3)COC2=O)cc1OC |  |  | > 100 µg/mL | 68.3 µg/mL (≈ 196 µM) | > 100 µg/mL | > 100 µg/mL | 
30 | CCCCNC1=C(c2ccc(OC)c(OC)c2)C(=O)OC1 |  |  | > 100 µg/mL | > 100 µg/mL | > 100 µg/mL | > 100 µg/mL | 
31 | COc1ccc(C2=C(NCc3ccccc3)COC2=O)cc1OC |  |  | > 100 µg/mL | > 100 µg/mL | > 100 µg/mL | > 100 µg/mL | 
32 | CN(C)C1=C(c2cccc(Br)c2)C(=O)OC1 |  |  | > 100 µg/mL | 61.4 µg/mL (≈ 218 µM) | > 100 µg/mL | > 100 µg/mL | 
33 | NC[C@H]1O[C@H](O[C@H]2[C@H](O)[C@@H](O[C@H]3O[C@H](CO)[C@@H](O)[C@H](N)[C@H]3O)[C@H](N)C[C@@H]2N)[C@H](O)[C@@H](O)[C@@H]1O [KANAMYCIN] |  |  | 0.43 µg/mL (≈ 0.888 µM) | 1 µg/mL (≈ 2.06 µM) |  |  | 
34 | CC(=O)N1CCN(c2ccc(OCC3COC(Cn4ccnc4)(c4ccc(Cl)cc4Cl)O3)cc2)CC1 (stereo not given) [KETOCONAZOLE] |  |  |  |  | 4.4 µg/mL (≈ 8.28 µM) |  | 
35 | CC1(C)S[C@@H]2[C@H](NC(=O)Cc3ccccc3)C(=O)N2[C@H]1C(=O)O [PENICILLIN G] |  |  |  |  |  |  | 2.5 µg/mL (≈ 7.48 µM)
